Data reported in publication PMC12393413 (bioRxiv, 2025).

Legend:
MDA-MB-468 cells = test: Western blot analysis of UPR / PERK-eIF2α-ATF4 pathway proteins; type: cell-based, human; conditions: for baseline phosphorylation of PERK and eIF2α, inhibitor alone: Western blot; for effect on DH20931-induced accumulation of ATF4 protein / effect on DH20931-induced phosphorylation of PERK and eIF2α: co-treatment with DH20931, Western blot
How it was run: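 Treatment lasted 24 h at 0, 2.5, 5, 10 or 20 μM test compound. Western blots were developed with BCIP/NBT substrate. Bands were quantified by densitometry and normalized to a loading control such as β-actin.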

4T1-CERS2^+/+ cells = test: Mitochondrial Ca2+ by Rhod-2 AM confocal microscopy; type: cell-based, mouse; conditions: 6 h
How it was run: (§1)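 Cells were seeded on glass-bottom dishes and grown overnight to ~70% confluence, in triplicate. Exposure was 6 h to test compound (5 or 10 μM) or thapsigargin (1 or 2 μM) as ER Ca2+-depletion control. Cells were rinsed in HBSS and co-loaded 20 min at 37°C with 1 μM Mag-Fluo-4 AM (ER Ca2+) and 100 nM Rhod-2 AM (mitochondrial Ca2+).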

4T1-CERS2^−/− cells = test: as above; type: cell-based, mouse; conditions: 6 h
How it was run: as §1

SMILES | baseline phosphorylation of PERK and eIF2α, inhibitor alone (MDA-MB-468 cells) | effect on DH20931-induced accumulation of ATF4 protein (MDA-MB-468 cells) | effect on DH20931-induced phosphorylation of PERK and eIF2α (MDA-MB-468 cells) | mitochondrial Ca2+ levels (4T1-CERS2^+/+ cells) | mitochondrial Ca2+ increase in the absence of CerS2 (4T1-CERS2^−/− cells)
Cn1cc(-c2ccc3c(c2)CCN3C(=O)Cc2cccc(C(F)(F)F)c2)c2c(N)ncnc21 [GSK2606414] | decrease in the baseline phosphorylation levels of both PERK and eIF2α | attenuated the DH20931-induced accumulation of ATF4 protein | did not affect the DH20931-induced phosphorylation |  | 
Cc1ccc2cc(-c3c(C)ccc(C(=O)c4c(-c5ccccc5)n(C)n(-c5ccccc5)c4=O)c3N)ccc2n1 [AMG44] | decrease in the baseline phosphorylation levels of both PERK and eIF2α | attenuated the DH20931-induced accumulation of ATF4 protein | markedly diminished it |  | 
C/C=C(/C)C(=O)O[C@H]1C(C)=C2[C@H]([C@@H]1OC(=O)CCCCCCC)[C@@](C)(OC(C)=O)C[C@H](OC(=O)CCC)[C@@]1(O)[C@H]2OC(=O)[C@@]1(C)O [Tg, thapsigargin] |  |  |  | increase in mitochondrial Ca^2+ levels | completely abolished
